This is a sample that favours compounds with a hit; in the whole collection about 2.5% have one here.
E-sel inducer: E-selectin induction on HUVECs; 260,000 tested, 0.37% active; P16581; HUVEC E-selectin immunofluorescence imaging; normalized: neutral wells 0, TNF-alpha wells 100; activation, % at 7.58 µM;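 active = mean E-selectin-positive cell signal at least 10% of the positive control, reached in at least 60% of replicates, without over 20% cell loss; inconclusive = no rule given, readout overlaps actives, possibly toxicity-flagged; inactive = the rest, including those meeting only one limit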
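Assay system: HUVEC primary endothelial cells. Input: 3,000 HUVEC seeded per well. Doses: one compound dose added by pin transfer. Read-out basis: % PE-positive cells. Benchmarks: TNF-alpha high, DMSO low. Detection: immunofluorescence imaging. Buffer or medium: EGM-2, gelatin.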
SIRT5 inh: inhibitors of human sirtuin-5 desuccinylase | Q9NXA8 | Purified SirT5, succinyl-peptide AMC, trypsin-coupled fluorescence | 330,000 tested, 1.1% active | inhibition, % at 15 µM | AID 652115; in the data active = inhibition above about 15%; inconclusive = no clear call, values can overlap the other calls
Target sequence (Q9NXA8 whole entry, looked up): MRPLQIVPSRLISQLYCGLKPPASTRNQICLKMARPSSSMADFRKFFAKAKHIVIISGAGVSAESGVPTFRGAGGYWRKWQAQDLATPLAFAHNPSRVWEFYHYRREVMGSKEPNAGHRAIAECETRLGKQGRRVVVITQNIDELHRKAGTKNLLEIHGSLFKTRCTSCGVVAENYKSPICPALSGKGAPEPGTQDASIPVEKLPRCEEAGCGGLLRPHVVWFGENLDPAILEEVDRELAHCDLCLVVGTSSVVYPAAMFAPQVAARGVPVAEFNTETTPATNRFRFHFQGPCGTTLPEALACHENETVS
PglD inh: inhibitors of Campylobacter jejuni PglD acetyltransferase | purified PglD enzyme, DTNB colorimetric CoA detection | inhibition, % at 12.5 µM | 360,000 tested, 0.098% active | AID 602405; in the data active = inhibition above about 16%, passing the limit was not always enough; inconclusive = no clear call, values can overlap the other calls
ERAP1 inh: inhibitors of human ERAP1 aminopeptidase | recombinant ERAP1, Leu-AMC fluorescence, 60 min | inhibition, % at 10.7 µM | 340,000 tested, 0.15% active;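 active = mean replicate inhibition of at least 30%, or all replicates individually reaching that 30% level; inactive = mean below 30% and not every replicate reaching it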;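 note: 0% = neutral control wells and 100% = L-leucinethiol positive control wells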
DENV2 CPE rescue: DENV2-induced cell death inhibition. DENV2-infected cells, cytopathic effect rescue, plate reader. AID 651640. CPE inhibition, % at 9.99 µM. 350,000 tested, 1.7% active; in the data active = CPE inhibition above about 20%, passing the limit was not always enough; inconclusive = no clear call, values can overlap the other calls; tested in BHK-21 cells;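 note: 0% = median of neutral control wells and 100% = median of positive control wells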
* = called active by the depositor; ? = inconclusive; · = no result shown.

SMILES	E-sel inducer	SIRT5 inh	PglD inh	ERAP1 inh	DENV2 CPE rescue
O=[N+]([O-])c1cccc(/C=N/Nc2ccccn2)c1	-1	-8	·	-5	-4
CNC[C@@H]1Oc2ccc(NS(C)(=O)=O)cc2C(=O)N([C@@H](C)CO)C[C@H]1C	9	·	0	1	-4
COC(=O)c1cc(NC(=O)c2cc(-c3ccc(OC)cc3)oc2C(F)(F)F)ccc1N1CCOCC1	19	1	·	5	0
CSCCC(NC(=O)COc1ccccc1)C(=O)OCCOc1ccc(C)cc1 (stereo not drawn)	0	1	-3	0	27*
C[C@@H]1CCCCO[C@H](CN(C)C(=O)CCCN(C)C)[C@@H](C)CN([C@@H](C)CO)C(=O)c2cc(NC(=O)Nc3cccc4ccccc34)ccc2O1	0	18*	-4	3	-4
O=S(=O)(N[C@@H]1CC[C@@H](CCn2cc(-c3cccnc3)nn2)O[C@@H]1CO)c1ccccc1	-1	-1	-3	-2	10
CCC(=O)N1CCC2(CC1)CN(Cc1nccs1)[C@H](CO)c1c2c2ccc(OC)cc2n1C	0	·	·	-1	11
Cc1ccccc1NC(=O)c1c(C)nc(SCC(=O)OCc2ccccc2)c(C#N)c1-c1ccc(F)cc1	·	·	·	10	20*
Cc1ccc(S(=O)(=O)N(C)C[C@@H]2Oc3ncc(C#CC4(O)CCCC4)cc3C(=O)N([C@@H](C)CO)C[C@@H]2C)cc1	0	-3	2	2	15
Cc1noc(C)c1S(=O)(=O)Nc1ccc2c(c1)C(=O)N([C@H](C)CO)C[C@H](C)[C@H](CN(C)Cc1ccccc1)O2	0	7	-1	3	21*
C[C@H](CO)N1C[C@H](C)[C@H](CN(C)C(=O)Nc2ccc(F)cc2)Oc2ccc(NC(=O)Nc3ccc(C(F)(F)F)cc3)cc2CC1=O	0	2	0	-1	13
O=C(/C=C/c1ccc(Cl)cc1Cl)NC(=S)Nc1ccccn1	·	·	2	·	·
Brc1ccc(-c2nnc(-c3cccnc3)o2)cc1	2	-1	·	-2	82*
COC(=O)[C@@]1(Cc2ccc(F)cc2)[C@H]2c3cc(C(=O)N4CCCC4)n(Cc4ccccc4)c3C[C@H]2CN1C(=O)c1ccccc1	-7	-8	·	·	0
COc1ccc([C@H]2CC(=O)C=C(C#CC(C)(C)C)C2)cc1	·	·	5	-1	3
O=C(N[C@H]1CC[C@@H](CCNS(=O)(=O)c2ccc(F)cc2)O[C@H]1CO)C1CCOCC1	0	-1	-1	-5	38*
COc1ccccc1Cn1c(=S)[nH]c2cc(C(=O)N3CCN(c4ccccc4OC)CC3)ccc2c1=O	·	6	-1	-1	9
CCOc1cc(C(=O)N(C)CC(=O)Nc2cccc3ccccc23)ccc1OC	·	-3	·	2	42*
O=C(CN1CCOCC1)N1CCCCN2[C@H](CO)[C@H](c3ccc(C#Cc4ccccc4)cc3)[C@@H]2C1	0	1	-1	1	31*
COC(=O)N1CCCCC1c1cc(C(=O)Nc2ccc3c(c2)OCO3)no1 (stereo not drawn)	0	-7	0	3	4
COCC(=O)N1[C@H](CO)[C@H](c2ccccc2)[C@@H]1CNC(=O)c1ccccn1	0	15*	0	1	-4
Cc1noc(C)c1S(=O)(=O)N(C)C[C@H]1Oc2ccc(NC(=O)Nc3ccc(F)cc3)cc2CC(=O)N([C@H](C)CO)C[C@@H]1C	64*	4	1	3	3
CN1CCCCC(NC(=O)CSc2ccccc2)C1=O (stereo not drawn)	1	·	·	-4	11
CC(C)c1onc(C(=O)N2CCN(Cc3ccccc3)CC2)c1[N+](=O)[O-]	·	·	0	-2	168*
O=C(C[C@@H]1C[C@@H]2c3cc(NS(=O)(=O)c4ccc(F)cc4)ccc3O[C@@H]2[C@H](CO)O1)NCCc1ccccc1	0	-1	1	0	58*
SMILES	E-sel inducer	SIRT5 inh	PglD inh	ERAP1 inh	DENV2 CPE rescue
N#CCc1ccc(NC(=O)c2cc(S(=O)(=O)N3CCOCC3)ccc2Cl)cc1	0	-5	3	0	60*
C[C@@H]1CN([C@@H](C)CO)C(=O)c2cc(NC(=O)Cn3cnnn3)ccc2O[C@@H]1CN(C)Cc1ccc(Oc2ccccc2)cc1	52*	2	0	1	-7
CC(c1ccon1)N(C)C(=O)CCc1nnc(Cc2ccc(-c3ccccc3)cc2)o1 (stereo not drawn)	2	-10	-1	0	-1
COCCOC(=O)N1C(=O)[C@@]2(c3cc(C#CCCO)ccc31)[C@H](c1ccccc1OCCO)N1[C@H](c3ccccc3)[C@H](c3ccccc3)OC(=O)[C@H]1[C@@H]2C(=O)N1CCN(c2ncccn2)CC1	·	19*	-17	-2	0
O=C(CC(Sc1ccccc1)c1cccs1)c1ccco1 (stereo not drawn)	·	·	-8	·	·
O=C(c1ccc(Cl)c(S(=O)(=O)N2CCOCC2)c1)N1CCOCC1	0	-1	-7	0	-3
CCC(=O)N1C[C@@H](C)[C@H](OC)CN(C)C(=O)c2cc(NC(=O)Nc3cccc(F)c3)ccc2OC[C@@H]1C	0	15*	0	-1	-6
COc1ccccc1NC(=O)c1ccc(NC(=O)C2COc3ccccc3O2)cc1 (stereo not drawn)	·	0	1	3	1
C[C@H](CO)N1C[C@H](C)[C@@H](CN(C)Cc2ccc(Cl)c(Cl)c2)Oc2ccc(NC(=O)CCC(F)(F)F)cc2CC1=O	-8	20*	3	3	-2
Cc1ccc(S(=O)(=O)n2c(CN3CCCC(C)C3)nc3ccccc32)cc1 (stereo not drawn)	·	·	-7	·	·
CCc1c(C)nc2ccc(Br)cc2c1SCCC#N	2	112*	·	1	-1
O=C(Nc1ccc2oc(-c3ccncc3)nc2c1)c1ccc([N+](=O)[O-])o1	·	-1	6	3	-3
C[C@H]1CN([C@@H](C)CO)C(=O)Cc2cc(NS(=O)(=O)c3ccc(F)cc3)ccc2O[C@@H]1CN(C)S(C)(=O)=O	0	2	2	7	46*
COc1ccccc1N1CCN(C(=O)C(C)NC(=O)c2ccco2)CC1 (stereo not drawn)	0	-8	-4	2	0
C[C@@H]1CCCCO[C@H](CN(C)CC2CCCCC2)[C@@H](C)CN([C@H](C)CO)C(=O)c2cc(NC(=O)Nc3cccc4ccccc34)ccc2O1	0	2	9	-5	-3
CCNC(=O)C[C@@H]1CC[C@@H]2[C@H](COc3ccc(NC(=O)Cc4ccccc4)cc3C(=O)N2C)O1	0	2	1	-1	27*
COc1ccc(NC(=O)Nc2cccc3c2O[C@@H](CN(C)C(=O)NC2CCCCC2)[C@H](C)CN([C@H](C)CO)C3=O)cc1	49*	-2	-4	0	4
COc1ccc(NC(=O)N2C[C@@H](O)COC[C@H]3O[C@H](CC(=O)N4CCCCC4)CC[C@@H]32)cc1	0	2	3	3	-1
COc1cccc(-c2ccc3c(c2)[C@@H]2[C@@H](CCN2C(=O)c2ccc(F)cc2)[C@H](CO)N3C)c1	-1	·	1	·	24*
Cc1ccc(S(=O)(=O)N(Cc2ccccc2)Cc2ccco2)cc1	·	·	1	·	·
COc1ccccc1NC(=O)N[C@H]1CC[C@@H](CCNS(=O)(=O)c2ccc(Cl)cc2)O[C@H]1CO	0	2	-1	-2	20*
COc1cccc2c1C(=O)c1c(O)c3c(c(O)c1C2=O)CC(O)(C(C)=O)CC3OC1CC(O)C(O)C(C)O1 (stereo not drawn)	1	·	·	32*	3
COc1cccc2c1C(=O)c1c(O)c3c(c(O)c1C2=O)C[C@](O)(C(C)=O)C[C@H]3O[C@@H]1C[C@@H](N)[C@@H](O)[C@@H](C)O1	146*	-2	2	19	-24

Screens as filed in PubChem BioAssay.
